High-throughput results as filed in PubChem BioAssay.
Rpn11 block = Rpn11 (PSMD14) deubiquitinase inhibitors, primary screen, biochemical, fluorescence polarization, uHTS. 26S proteasome non-ATPase regulatory subunit 14 (Homo sapiens), O00487. human 26S proteasome, Ub4-pepOG fluorescence polarization; 20S core pre-blocked with epoxomicin. calls only at 20 µM. 0.59% of 360,000 active. AID 588493, 2011;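 active = inhibition at 20 µM, scaled to each plate's controls, above about 33%, limit read from the data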
HNF4A DNA FP = change in binding of human HNF4A to DNA, primary screen, biochemical, fluorescence polarization, FITC-DNA | 1 h | 0.3% of 360,000 active | activity change, % at 10 µM | Hepatocyte nuclear factor 4-alpha (Homo sapiens), P41235; in the data active = activity change above about 30%, passing the limit was not always enough
Target sequence (P41235 whole entry, looked up): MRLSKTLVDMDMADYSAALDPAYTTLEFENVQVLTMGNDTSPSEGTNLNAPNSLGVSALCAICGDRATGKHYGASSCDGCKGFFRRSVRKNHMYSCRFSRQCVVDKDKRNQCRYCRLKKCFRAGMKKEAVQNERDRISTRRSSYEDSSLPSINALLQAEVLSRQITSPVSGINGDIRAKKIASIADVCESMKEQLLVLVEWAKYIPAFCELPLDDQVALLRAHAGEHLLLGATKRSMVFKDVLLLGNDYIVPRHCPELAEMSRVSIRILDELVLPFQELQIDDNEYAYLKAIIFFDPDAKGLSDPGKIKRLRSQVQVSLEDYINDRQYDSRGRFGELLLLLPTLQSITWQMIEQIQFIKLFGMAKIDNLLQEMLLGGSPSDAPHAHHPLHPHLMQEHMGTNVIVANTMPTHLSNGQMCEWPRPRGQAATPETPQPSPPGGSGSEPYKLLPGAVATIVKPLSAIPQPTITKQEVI
TPT1 inh = Candida albicans TPT1 enzyme inhibitors, primary screen, biochemical, fluorescence polarization; tRNA 2'-phosphotransferase TPT1 (Candida albicans SC5314); recombinant caTPT1, FP RNA substrate dephosphorylation; inhibition, % at 5 µM; 0.81% of 300,000 active; AID 1962, 2009;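 active = inhibition above the mean of all tested compounds plus 3 SD, set per screening campaign, cut at about 24% in these data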;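 also: plate controls were DMSO alone for no effect and ferristatin control at 100 nM for full effect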
CRFR2-BP antag = antagonists of CRF-BP/CRF-R2 complex, primary screen, cell-based, HEK293, calcium dye fluorescence, uHTS. 0.59% of 350,000 active. CRF-induced calcium fluorescence. inhibition, % at 11.8 µM. AID 588475, 2011;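 active = inhibition of the ligand-induced calcium signal above about 50% at the single tested concentration, limit read from the data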
CRFBP-R2 agonist = agonists of CRF-BP/CRF-R2 complex, primary screen, cell-based, HEK293, calcium dye fluorescence, uHTS | CRF-binding protein / CRF receptor 2 complex (human) | calcium dye fluorescence (FLIPR); percent of saturating CRF peptide response | activation, % at 13.2 µM | 0.46% of 350,000 active;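 active = activation of at least 50%, plus an integration ratio under a set limit after plate pattern correction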;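 also: plate controls were neutral control wells without compound for no effect and CRF at EC100 for full effect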
CSN deneddyl inh = inhibitors of CSN-mediated cullin deneddylation, primary screen, biochemical, fluorescence polarization, uHTS | Purified CSN, SCF-Nedd8-OG deneddylation | inhibition, % at 12.5 µM | 0.38% of 360,000 active;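 active = pattern-corrected inhibition above about 35%, with an unprinted fluorescence ratio check between 0.5 and 1.5, limit read from the data, passing the limit was not always enough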;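 also: 0% = enzyme with substrate and 100% = substrate without enzyme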
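Assay system: Purified human Csn5 enzyme expressed in HEK293T cells | Amount: Enzyme 0.24 nM | Measured by: Fluorescence polarization readout | Medium: Tris/NaCl/DTT buffer, pH 7.5 | Compound dosing: One concentration, 12.5 µM, 0.25% DMSO | Times: 90 min incubation of compound, enzyme and substrate at room temperature | Control set: no-enzyme wells high, enzyme-with-substrate wells low | Read-out: % inhibition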
Numbers without * were called inactive; i = inactive; · = not tested or not shown; + = active, no number. Compounds with a hit are over-represented: about 2.3% of the library has one in this group of screens.

SMILES	Rpn11 block	HNF4A DNA FP	TPT1 inh	CRFR2-BP antag	CRFBP-R2 agonist	CSN deneddyl inh
CC(C)c1cc(N2CCC(=O)NC2=O)cc(C(=O)O)c1O	i	4	3	52*	0	-5
COc1ccc(-c2csc(NC(=O)CSc3nc(SC)ns3)n2)cc1	i	-4	0	85*	1	2
O=C(Nc1cccc(/C=C/c2ccccn2)c1)c1ccc(-n2cncn2)cc1	i	1	·	-8	1	0
CC(=O)[C@]1(O)Cc2c(O)c3c(c(O)c2[C@@H](O[C@H]2C[C@H](N)[C@H](O)[C@H](C)O2)C1)C(=O)c1ccccc1C3=O	·	·	-116	-196	212*	·
O=C(NCCNCc1ccc(F)cc1)c1ccco1	i	3	1	-7	1	9
CSc1snnc1-c1ccccc1	i	-3	-4	-15	2	-4
CSc1ccccc1NC(=O)COC(=O)c1c[nH]c(=O)[nH]c1=O	i	3	-2	-60	112*	5
CN(C)c1nc(NCc2ccccc2)nc(Oc2ccc(=O)[nH]n2)n1	i	1	-1	-13	0	-1
CC1CCN(C(=O)C2CCN(S(=O)(=O)c3cccnc3)CC2)CC1	i	-4	3	75*	-2	2
Cc1nn2c(nc1=O)SCC(c1ccccc1)=N2	i	-3	2	-22	0	-2
O=C(Nc1cc(S(=O)(=O)N2CCOCC2)ccc1O)c1ccc(NS(=O)(=O)c2ccc(Cl)s2)cc1	i	2	-3	-2	-2	-1
CN(Cc1ccccc1)C1=CC(=[N+]2CCCCC2)CC(C)(C)C1	i	0	-1	-7	-3	-2
COc1ccc(CCNc2ccc(C(CC(N)=O)NC(=O)c3ccc(Br)cc3)cc2[N+](=O)[O-])cc1 (stereo not given)	i	23	14	6	1	5
CCC1Oc2ccc(C)cc2N(CC(=O)NCCCN2CCOCC2)C1=O (stereo not given)	i	2	-1	2	0	-1
CC(=O)NCCC(=O)NCC1(N(C)Cc2ccccc2)Cc2ccccc2C1	i	3	·	6	1	2
Cc1cc(C=C2C(=O)c3ccccc3C2=O)c(C)n1-c1ccccc1	i	-35	20	-51	35	6
CCOc1ccc(N2CC(C(=O)NC(C)C)CC2=O)cc1 (stereo not given)	i	0	4	0	2	2
Cc1cnc(NC(=O)CSc2ncc(-c3ccccc3)n2Cc2ccco2)s1	i	1	-1	-59	60*	0
NC(=S)c1cc2ccc(O)cc2oc1=O	i	34	·	17	-1	46*
CC1(C)CC(=O)C(=Cc2cn(-c3ccccc3)nc2-c2ccc(Cl)cc2)C(=O)C1	i	-2	2	-41	58*	-5
O=C(CCc1nc2ccccc2[nH]1)Nc1ccc(F)cc1	i	-2	3	-10	-3	0
CCOC(=O)C1=C(C)N=c2s/c(=C\c3ccc(OCC(=O)O)cc3)c(=O)n2C1c1ccccc1OC (stereo not given)	i	8	23	1	-1	4
COc1ccc(NC(=O)/C=C/c2ccccc2)c([N+](=O)[O-])c1	i	2	3	-32	2	-2
CC(=O)Nc1cc(C(N)=O)c(Cl)cc1Cl	i	2	4	72*	-1	-5
CC(C)CC1NC(=O)N(CCCCN2C(=O)c3ccccc3C2=O)C1=O (stereo not given)	i	-2	0	4	1	1
SMILES	Rpn11 block	HNF4A DNA FP	TPT1 inh	CRFR2-BP antag	CRFBP-R2 agonist	CSN deneddyl inh
Cc1nnsc1-c1nnc(SCC(=O)c2ccccc2)n1C1CC1	i	3	1	-10	-2	-2
COc1ccc(S(=O)(=O)Nc2c(C)n(C)n(-c3ccccc3)c2=O)cc1C(=O)O	i	-1	·	51*	2	-1
CC(=O)Nc1nc2ccc(S(=O)(=O)N3CCCCC3)cc2s1	i	-4	-2	-7	2	0
Clc1ccccc1/C=N/NC1=Nc2cccc3cccc1c23	i	8	3	-13	7	6
O=[N+]([O-])c1cccc(/C=N/NC2=NCCCCC2)c1	i	-1	2	52*	-2	2
O=C(Nc1nc2ccccc2[nH]1)c1ccccc1O	i	-5	1	-14	0	1
Cc1ccc(NC(=O)c2ncn(CCCNCC3CCCO3)n2)cc1C (stereo not given)	i	3	·	81*	-1	2
Cc1ccc(CCNC(=O)C2CCC(=O)N2C2CCCC2)cc1 (stereo not given)	i	-2	0	62*	-1	-2
O=C1N[C@@H](Cc2ccccc2)C(=O)N2[C@H]1C[C@]1([C@]34C[C@H]5C(=O)N[C@@H](Cc6ccccc6)C(=O)N5[C@H]3N(S(=O)(=O)c3ccccc3)c3ccccc34)c3ccccc3N(S(=O)(=O)c3ccccc3)[C@H]21	i	2	-2	-8	1	-2
Cc1cccc(C)c1NC(=O)C1CC(=O)N(C(C)C)C1 (stereo not given)	i	1	-4	-8	0	-4
Cn1c(=O)c2c(nc(CN3CCN(CCO)CC3)n2CCc2ccccc2)n(C)c1=O	i	-2	-4	-39	2	-4
N=C(N)SCc1nc2ccccc2c(=O)n1-c1ccccc1Cl	i	1	2	-9	-2	7
CCN(CC)C(=O)c1c(C)nc2ccccn12	i	0	1	85*	-8	2
Nc1nn2c(-c3ccccc3)cc(=O)[nH]c2c1N=Nc1ccc(O)cc1	i	6	7	-105	97*	0
COc1ccc(Cl)cc1NCC(=O)Nc1ccc(OC)c(S(=O)(=O)N2CCCCC2)c1	i	1	·	-2	-1	-4
CC(=O)N1CCN(S(=O)(=O)c2cccc(C(=O)NCc3ccc(F)cc3)c2)CC1	i	-2	·	89*	2	4
CC1=CSC2=NC(=O)/C(=C\c3cccn3-c3ccccc3)C(=N)N12	i	8	10	-7	0	4
O=S(=O)(NC1CCCC1)c1ccc(S(=O)(=O)NC2CCCC2)cc1	i	-2	-2	-71	56*	-2
C#CC(=O)CC1(CN(Cc2ccccc2)C(=O)OC(C)(C)C)CCCCC1	+	13	·	-17	10	13
